Results collected from several papers.
Lines come from different studies, so protocols differ.
Target: Inhibitor of nuclear factor kappa-B kinase subunit beta (IKBKB, Homo sapiens, UniProt O14920)

SMILES | assay | conditions | endpoint | result
Cc1cc(NC(=O)c2cccc3cc(-c4cccc5[nH]nc(N)c45)ccc23)ccc1F | enzyme activity, inhibitor | 0.1 µM | activity vs control | 106%
COc1cc(Nc2cnc(C#N)c(O[C@H](C)CN(C)C)n2)ncc1-c1cnn(C)c1 | enzyme activity, inhibitor, radiometric | 1 µM | remaining activity | 96%
Cn1c2c(c3ccc(Cl)c(Cl)c31)C(C#N)C1(CCCC1)NC2=O (stereo not shown) | thermal stability, DSF | 10 µM | ΔTm | -0.7 °C
O=C1Nc2ccc(Cl)cc2C1=Cc1cc(Cl)c(O)c(Cl)c1 | cell-free assay | 0.5 µM | remaining signal | 93.6%
CC1=C(C#N)[C@@H](c2ccc3[nH]nc(C)c3c2)C(C#N)=C(c2ccc(Cl)cc2)N1 | cell-free assay, competition with immobilised ligand | 1 µM | remaining binding | 100%
CCN(CC)CCNC(=O)c1c(C)[nH]c(/C=C2\C(=O)Nc3ccc(Cl)cc32)c1C | enzyme activity, inhibitor | 0.5 µM | remaining activity | 101%
Cc1sc(C(=O)NC2COC2)cc1-n1cc(NC(=O)Nc2c(F)cccc2Cl)cn1 | enzyme activity, inhibitor | 10 µM | remaining activity | 86.8%
O=C(Nc1cccnn1)N1CC(C/C=C/c2cncc(Oc3ccc(C(F)(F)F)cn3)n2)C1 | cell-free assay, competition with immobilised ligand | 1 µM | remaining binding | 94%
N#CCCc1ccc2c(c1)-c1[nH]c3ccc([N+](=O)[O-])cc3c1CC(=O)N2 | cell-free assay | 0.5 µM | remaining signal | 96.3%
Cn1c(=O)n(-c2ccc(C(C)(C)C#N)cc2)c2c3cc(-c4cnc5ccccc5c4)ccc3ncc21 | enzyme activity, inhibitor | 10 µM | remaining activity | 92%
CCCCN(CCCC)C(=O)CN1C[C@@H](c2cc(OC)c3c(c2)OCO3)[C@H](C(=O)O)[C@H]1CC(C)(C)CCC | cell-free assay, competition with immobilised ligand | 1 µM | remaining binding | 100%
Clc1ccc(Nc2nnc(Cc3ccncc3)c3ccccc23)cc1 | cell-free assay | 0.5 µM | remaining signal | 85.6%
O=C(Nc1cnn(-c2csc(C(=O)NC3COC3)c2)c1)Nc1ccccc1Cl | enzyme activity, inhibitor | 5 µM | remaining activity | 95.6%
COc1cc2ncnc(Nc3ccc(Oc4ccccc4)cc3C)c2cc1OC | enzyme activity, inhibitor | 1 µM | inhibition | 1%
CC(C)(C)c1nc2c(s1)c1nc(N)ncc1c1ccc(NS(=O)(=O)c3c(F)cccc3F)c(F)c12 | enzyme activity, inhibitor, radiometric | 1 µM | remaining activity | 79%
Nc1nc(NC2CCCCC2)sc1C(=O)c1ccccc1 | enzyme activity, inhibitor | 10 µM | remaining activity | 70%
COc1ccc2c(c1)O[C@@H](c1ccc(OC)c(OC)c1)C[C@H]2NC(=O)C1(c2ccc3c(c2)OC(F)(F)O3)CC1 | cell-free assay, competition with immobilised ligand | 1 µM | remaining binding | 95%
O=C1NC(=O)c2cc(Nc3ccc(F)cc3)c(Nc3ccc(F)cc3)cc21 | cell-free assay | 0.5 µM | remaining signal | 95.6%
CCS(=O)(=O)c1cc2cc(C[C@](O)(CC(C)(C)c3ccc(F)cc3C(N)=O)C(F)(F)F)[nH]c2cn1 | cell-free assay, competition with immobilised ligand | 1 µM | remaining binding | 91%
CCN(CC)CCNC(=O)c1c(C)[nH]c(/C=C2\C(=O)Nc3ccc(F)cc32)c1C | enzyme activity, inhibitor | 0.3 µM | inhibition | -1%

SMILES | assay | conditions | endpoint | result
CS(=O)(=O)Nc1cccc(-c2csc(NC(=O)CSc3nc4nccnc4c(=O)n3CCc3ccccc3)n2)c1 | enzyme activity, inhibitor | 10 µM | inhibition | 4%
Nc1ncnc2occ(-c3ccc(NC(=O)Nc4cc(C(F)(F)F)ccc4F)cc3)c12 | enzyme activity, inhibitor | 20 µM | remaining activity | 0.55%
CCOCCn1cc(C(=O)Nc2ccc(-n3nc(-c4cccnc4)cc3C(F)(F)F)cn2)ccc1=O | cell-free assay, competition with immobilised ligand | 1 µM | remaining binding | 100%
N#CC1c2c([nH]c3c(Cl)c(Cl)ccc23)C(=O)NC12CCCCC2 (racemic) | thermal stability, DSF | 10 µM | ΔTm | 0.6 °C
CCCCNc1ncc2c(-c3ccc(F)cc3)nn(C[C@H]3CC[C@H](N)CC3)c2n1 | target engagement in cells, inhibitor, chemoproteomics | 20 mM | inhibition | -14.9%
CCN1CCC2(CC1)NC(=O)c1c(c3ccc(Cl)c(Cl)c3n1C)C2C#N (racemic) | thermal stability, DSF | 10 µM | ΔTm | 0 °C
Cc1ccc(C(=O)Nc2ccc(CN3CCN(C)CC3)c(C(F)(F)F)c2)cc1C#Cc1cnc2cccnn12 | enzyme activity, inhibitor | 23.5 nM | remaining activity | 37%
NS(=O)(=O)c1cc(NC(=O)Cc2ccccc2)ccc1Oc1cccc(Cl)c1 | cell-free assay, competition with immobilised ligand | 1 µM | remaining binding | 91%
CNC(=O)c1cc(Oc2ccc(NC(=O)Nc3ccc(Cl)c(C(F)(F)F)c3)cc2)ccn1 | enzyme activity, inhibitor | 0.3 µM | inhibition | -5%
COc1cc(Cl)c(C(=O)N[C@@H](CN[C@H]2CC[C@@H](N)CC2)Cc2ccc(C#N)cc2)cc1-c1ccc(CN[C@H](C)c2ccc(C)cc2)o1 | enzyme activity, inhibitor | 1 µM | remaining activity | 88%
Cc1ccc(Nc2nccc(N(C)c3ccc4c(C)n(C)nc4c3)n2)cc1S(N)(=O)=O | enzyme activity, inhibitor | 0.3 µM | inhibition | 3%
CN1CCC2(CC1)NC(=O)c1c(c3ccc(Cl)c(Cl)c3n1C)C2C#N (racemic) | thermal stability, DSF | 10 µM | ΔTm | -0.2 °C
FC(F)(F)Oc1cccc(-c2cnc3ccc(-c4ccncc4)nn23)c1 | enzyme activity, inhibitor, radiometric | 1 µM | activity vs control | 94%
Oc1cccc(-c2nc(N3CCOCC3)c3oc4ncccc4c3n2)c1 | enzyme activity, inhibitor | 10 µM | remaining activity | 74%
CN(C)C1CCN(CC#Cc2nn(C3CCCC3)c3nc(NCc4ccccc4)ncc23)C1 (stereo not shown) | enzyme activity, inhibitor, FRET | 1 µM | inhibition | 1%
Cn1c2c(Cl)c(Cl)ccc2c2cc(N)[nH]c(=O)c21 | thermal stability, DSF | 10 µM | ΔTm | -0.6 °C
CCCOc1ccc(OC)c(F)c1C(=O)c1ccc(C(=O)N[C@@H]2CNC[C@H]2NC(=O)c2ccc3[nH]ncc3c2)cc1 | enzyme activity, inhibitor | 10 µM | remaining activity | 62%
Cc1ccc(C(=O)NCc2ccsc2)cc1C#Cc1cn(C(C)C)c2ncnc(N)c12 | enzyme activity, inhibitor | 1 µM | activity vs control | 108%
NS(=O)(=O)c1cc(NC(=O)C2(c3ccccc3Cl)CC2)ccc1Oc1cccc(Cl)c1 | cell-free assay, competition with immobilised ligand | 1 µM | remaining binding | 70%
C=CC(=O)Nc1cc(Nc2nccc(Nc3cc(Cl)c(F)cc3C(C)(C)O)n2)c(OC)cc1N1CC[C@@H](N(C)C)C1 | enzyme activity, inhibitor | 1 µM | inhibition | -5%
